# Screens from PubChem.
# This is a sample that favours compounds with a hit; in the whole collection about 2.6% have one here.
# SKN-1 block – C. elegans SKN-1 inhibition; AID 624304; C. elegans VP596 Pgst-4::GFP/RFP ratio, acrylamide-induced, 24 h; inhibition, % at 21.8 µM; 0.49% of 360,000 active;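 active = interference check ratio from 0.5 to 1.5 plus GFP to RFP signal ratio inhibition reaching or exceeding a fixed threshold, cut at about 30% in these data, passing the limit was not always enough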
# T cell HTS – T cell immune modulation candidate; response (vesicle binding), % at 7 µM; 0.068% of 330,000 active; 2C CD8+ T cell-vesicle binding, flow cytometry; stronger effect = lower value;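 active = response, share of CD8 T cells binding vesicles, and their 90th percentile fluorescence all below set limits, cut at about 80% in these data, passing the limit was not always enough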;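 note: values below 100% mean blocked vesicle binding to the CD8+ T cells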
#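 System: murine 2C transgenic CD8+ T lymphocytes; also added: QL9-loaded Drosophila micro-vesicles; times: binding 1.5 h at 37 °C; measured by: flow cytometry, PE anti-B7-1 (FL2) versus Alexa647 anti-CD8 (FL8), PFA-fixed; control set: Peptide-free naked vesicles (low) and QL9 vesicles with 0.7% DMSO vehicle (high)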
# GRK2 inh – inhibitors of human GRK2 displacing RNA aptamer | P25098 | bead flow cytometry, FAM-aptamer displacement from GRK2 | inhibition of aptamer binding, % at 10 µM | 0.59% of 330,000 active | AID 488847;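 active = inhibition of aptamer binding above 40%, roughly 3 SD of noise, on plates passing a quality check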;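 note: median bead fluorescence of bound FAM aptamer so fluorescent compounds give negative values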
# Rin1 Abl inh – inhibitors of human Rin1-Abl protein interaction. P00519+Q13671. TR-FRET Rin1/Abl binding, biochemical. 0.4% of 360,000 active. inhibition, % at 7.35 µM. AID 588664; in the data active = inhibition above about 5%, passing the limit was not always enough
# Rce1 inhib – blocks yeast Ras-converting enzyme; yeast membranes, quenched prenylated peptide cleavage fluorescence; calls only; 0.27% of 290,000 active; AID 2563;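 active = fall in fluorescence gain of 50% or more versus controls, with final raw signal at or below 3038400; inconclusive = same 50% fall but final raw signal above 3038400; inactive = fall in fluorescence gain under 50%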;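 note: plate controls were neutral control wells for no effect and wells lacking membranes for full effect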
# Myeloid diff MLP – myeloid differentiation induction; ER-HoxA9 myeloid progenitors, lysozyme-GFP differentiation, flow cytometry; calls only at 10 µM; 1% of 360,000 active;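 active = normalized GFP-positive differentiation at or above the plate's own cutoff, the solvent-only control mean plus 3 SD; inconclusive = no clear call, values can overlap the other calls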;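 note: cells exposed to compound for four days before flow analysis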
# GRK2 inh confirm – confirmation of human GRK2 inhibitors displacing RNA aptamer; shares compounds with GRK2 inh; 4% of 2,000 active; aptamer displacement, % at 10 µM; bead-bound GRK2, FAM-aptamer displacement, flow cytometry;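 active = aptamer displacement above 40%, near three times the noise of non-fluorescent compounds, on plates passing quality checks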;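 note: negative values mostly reflect intrinsic compound fluorescence rather than true enhancement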
# FAM quench CP1 – quenches fluorescent RNA aptamer, GRK2 hit artifact; shares compounds with GRK2 inh; Carboxyfluorescein RNA aptamer on beads, flow cytometry quenching; stronger effect = lower value; 2,000 tested, under 10 active; fluorescence response (% of DMSO), % at 10 µM;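 active = compounds that quench the bead-bound fluorescent RNA probe, cutting fluorescence to under half of the solvent control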;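 note: counterscreen run without GRK2 so only probe quenching by compound is measured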
# * hit, by the source's call; i = inactive; ? = inconclusive; · = no result shown.
SMILES,SKN-1 block,T cell HTS,GRK2 inh,Rin1 Abl inh,Rce1 inhib,Myeloid diff MLP,GRK2 inh confirm,FAM quench CP1
O=C(NC(=S)Nc1ccc2oc(-c3ccncc3)nc2c1)c1ccccc1F,13,160,40,1,i,i,-14,100
COc1cccc(OC)c1C(=O)Nc1cccc(-c2ccc(N3CCOCC3)nn2)c1,-29,693,0,2,i,i,·,·
Cc1ccc(NS(=O)(=O)N2CCOCC2)cc1,3,444,0,-1,i,i,·,·
CCN1C(=O)Nc2cccc3cccc1c23,30,238,0,-5,i,i,·,·
CC1CCN(c2oc(-c3ccco3)nc2S(=O)(=O)c2ccccc2)CC1,3,276,0,1,i,i,·,·
Cc1cccc(C)c1NC(=S)NNc1ncc(C(F)(F)F)cc1Cl,6,260,48*,0,i,i,-1,99
O=c1cc(CO)[nH]nc1CO,-4,·,·,0,·,i,·,·
OC(c1cccc(OCc2ccccc2)c1)c1nnc(-c2ccccc2)o1 (centres undefined),-4,148,0,-4,i,i,-1,95
Cc1ccc(N(CN2CCCC2=O)C(=O)c2ccccc2)cc1,5,426,67*,-2,i,i,1,99
COc1ccc(/C=C2\SC(=S)N(N3C(=O)CCC3=O)C2=O)cc1O,4,257,1,0,i,i,12,60
COc1cc(CNCc2cc(OC)ccc2OC)cc(OC)c1,7,160,0,2,i,i,·,·
CC1(C)CC(=O)C(C=Nc2ccc(O)cc2)=C(O)C1,9,·,0,-6,i,i,·,·
COc1ccc(C(=O)N/C(=C/c2cccs2)C(=O)NCCCn2ccnc2)cc1OC,-1,89,0,-2,i,i,·,·
O=C(COC(=O)c1c[nH]c2ccccc12)Nc1ccccc1,1,370,0,-2,·,i,·,·
CCCCNc1nc2sc3c(c2c(=O)n1-c1cccc(Cl)c1)CCN(C)C3,6,274,0,0,i,?,·,·
COc1cccc(NC(=O)CN(C)C(=O)c2ccc3c(c2)S(=O)(=O)N=C2CCCCCN23)c1,1,459,0,-4,i,i,·,·
Cn1c(=O)c2c(nc(NCc3ccco3)n2CC(O)CO)n(C)c1=O (centres undefined),5,501,1,3,i,i,·,·
COc1cc(CCC(=O)OCC(=O)NCCc2ccc(S(N)(=O)=O)cc2)cc(OC)c1OC,-15,186,1,2,·,i,·,·
CC(C)Oc1ccc(CNCC2(O)CCOC(C)(C)C2)cc1 (centres undefined),-4,317,57*,2,i,i,-2,101
Nc1nnn(CC(=O)N/N=C/C=C/c2ccccc2)n1,-6,213,2,-4,i,i,·,·
NC(=O)C1CCN(CC(=O)Nc2cccnc2Cl)CC1,10,159,42*,3,i,i,-4,135
CN1CCN(S(=O)(=O)c2ccc(NC(=O)C(C)(C)C)cc2)CC1,12,249,81*,3,i,i,-4,98
COc1cc2nc(Nc3ccc(C)c(C)c3)nc(N)c2cc1OC,16,416,0,11,i,i,·,·
CCOc1ccc(CCNC(=O)C2CCN(c3nnc(-n4cccc4)s3)CC2)cc1,4,694,2,-1,i,i,·,·
CCCCCC(=O)N1C[C@@H](n2cc(COC(=O)c3ccccc3)nn2)[C@H](O)C[C@@H]1c1ccc(OC)cc1,-17,·,·,1,·,i,·,·
